Assay results published in ChEMBL document CHEMBL1629690, “Development of hexadecyloxypropyl tenofovir (CMX157) for treatment of infection caused by wild-type and nucleoside/nucleotide-resistant HIV” (Antimicrob Agents Chemother, 2010).
pEC50: −log10 of the molar value.

What was measured:
[1] = system: Human immunodeficiency virus 1; experiment: Antiviral activity against HIV1 isolate 058 harboring reverse transcriptase M41L/D67N/K70R/L210W/T215F/K219Q mutant gene by phenosense assay; format: functional, organism-based; settings: Human immunodeficiency virus 1, isolate 058
Procedure, shortened: (§1)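 Recombinant-virus PhenoSense HIV assay run on a panel of 30 NRTI-resistant HIV-1 mutants and two wild-type viruses. Each virus is tested across increasing drug concentrations to give an inhibition curve and EC50. Fold change is the test recombinant EC50 divided by the EC50 of the drug-sensitive wild-type reference virus.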

[2] = system: Human immunodeficiency virus 1; experiment: Antiviral activity against HIV1 isolate 060 harboring reverse transcriptase M41L/D67N/K70R/L210W/T215Y/K219E mutant gene by phenosense assay; format: functional, organism-based; settings: Human immunodeficiency virus 1, isolate 060; procedure, shortened: as §1
[3] = system: Human immunodeficiency virus 1; experiment: Antiviral activity against HIV1 isolate 061 harboring reverse transcriptase M41L/D67N/K70R/M184V/L210W/T215Y/K219E mutant gene by phenosense assay; format: functional, organism-based; settings: Human immunodeficiency virus 1, isolate 061; procedure, shortened: as §1
[4] = system: Human immunodeficiency virus 1; experiment: Antiviral activity against HIV1 isolate 066 harboring reverse transcriptase 184V mutant gene by phenosense assay; format: functional, organism-based; settings: Human immunodeficiency virus 1, isolate 066; procedure, shortened: as §1
[5] = system: Human immunodeficiency virus 1; experiment: Antiviral activity against HIV1 isolate 067 harboring reverse transcriptase A62V/D67G/T69SVG/V75I/T215I mutant gene by phenosense assay; format: functional, organism-based; settings: Human immunodeficiency virus 1, isolate 067; procedure, shortened: as §1
[6] = system: Human immunodeficiency virus 1; experiment: Antiviral activity against HIV1 isolate 069 harboring reverse transcriptase D67E/T69SSG/V75M/M184V/L210W/T215Y mutant gene by phenosense assay; format: functional, organism-based; settings: Human immunodeficiency virus 1, isolate 069; procedure, shortened: as §1
[7] = system: Human immunodeficiency virus 1; experiment: Antiviral activity against HIV1 isolate 070 harboring reverse transcriptase 65R/S68G mutant gene by phenosense assay; format: functional, organism-based; settings: Human immunodeficiency virus 1, isolate 070; procedure, shortened: as §1
[8] = system: Human immunodeficiency virus 1; experiment: Antiviral activity against HIV1 isolate 174 harboring reverse transcriptase M184V mutant gene obtained as site-directed mutant of NL4-3 by phenosense assay; format: functional, organism-based; settings: Human immunodeficiency virus 1, isolate 174; procedure, shortened: as §1
[9] = system: Human immunodeficiency virus 1; experiment: Antiviral activity against HIV1 isolate 192 harboring reverse transcriptase M41L/T215Y mutant gene by phenosense assay; format: functional, organism-based; settings: Human immunodeficiency virus 1, isolate 192; procedure, shortened: as §1
[10] = system: Human immunodeficiency virus 1; experiment: Antiviral activity against HIV1 isolate 194 harboring reverse transcriptase M41L/T215Y/M184V mutant gene by phenosense assay; format: functional, organism-based; settings: Human immunodeficiency virus 1, isolate 194; procedure, shortened: as §1
[11] = system: Human immunodeficiency virus 1; experiment: Antiviral activity against HIV1 isolate 200 harboring reverse transcriptase M41L/L210W/T215Y mutant gene by phenosense assay; format: functional, organism-based; settings: Human immunodeficiency virus 1, isolate 200; procedure, shortened: as §1
[12] = system: Human immunodeficiency virus 1; experiment: Antiviral activity against HIV1 isolate 203 harboring reverse transcriptase M41L/L210W/T215Y/M184V mutant gene by phenosense assay; format: functional, organism-based; settings: Human immunodeficiency virus 1, isolate 203
Procedure, shortened: (§2)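 PhenoSense HIV recombinant virus assay: patient-derived HIV-1 with major NRTI resistance mutations tested against increasing drug concentrations to give inhibition curves. EC50 is the concentration giving 50% inhibition. Fold change is the test recombinant EC50 divided by the EC50 of a drug-sensitive wild-type reference virus. Panel of 30 NRTI-resistant isolates plus two wild-type viruses.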

[13] = system: Human immunodeficiency virus 1; experiment: Antiviral activity against HIV1 isolate 204 harboring reverse transcriptase M41L/L210W/T215Y/M184V mutant gene by phenosense assay; format: functional, organism-based; settings: Human immunodeficiency virus 1, isolate 204; procedure, shortened: as §2
[14] = system: Human immunodeficiency virus 1; experiment: Antiviral activity against HIV1 isolate 206 harboring reverse transcriptase D67N/K70R mutant gene by phenosense assay; format: functional, organism-based; settings: Human immunodeficiency virus 1, isolate 206; procedure, shortened: as §2
[15] = system: Human immunodeficiency virus 1; experiment: Antiviral activity against HIV1 isolate 215 harboring reverse transcriptase D67N/K70E mutant gene by phenosense assay; format: functional, organism-based; settings: Human immunodeficiency virus 1, isolate 215; procedure, shortened: as §2
[16] = system: Human immunodeficiency virus 1; experiment: Antiviral activity against HIV1 isolate 220 harboring reverse transcriptase K70E/M184V mutant gene by phenosense assay; format: functional, organism-based; settings: Human immunodeficiency virus 1, isolate 220; procedure, shortened: as §2
[17] = system: Human immunodeficiency virus 1; experiment: Antiviral activity against HIV1 isolate 058 harboring reverse transcriptase M41L/D67N/K70R/L210W/T215F/K219Q mutant gene by phenosense assay relative to wild type; format: functional; procedure, shortened: as §1
[18] = system: Human immunodeficiency virus 1; experiment: Antiviral activity against HIV1 isolate 060 harboring reverse transcriptase M41L/D67N/K70R/L210W/T215Y/K219E mutant gene by phenosense assay relative to wild type; format: functional; procedure, shortened: as §1
[19] = system: Human immunodeficiency virus 1; experiment: Antiviral activity against HIV1 isolate 063 harboring reverse transcriptase M41L/D67N/K70R/M184V/L210W/T215Y/K219E mutant gene by phenosense assay relative to wild type; format: functional; procedure, shortened: as §1
[20] = system: Human immunodeficiency virus 1; experiment: Antiviral activity against HIV1 isolate 066 harboring reverse transcriptase 184V mutant gene by phenosense assay relative to wild type; format: functional; procedure, shortened: as §1
[21] = system: Human immunodeficiency virus 1; experiment: Antiviral activity against HIV1 isolate 069 harboring reverse transcriptase D67E/T69SSG/V75M/M184V/L210W/T215Y mutant gene by phenosense assay relative to wild type; format: functional; procedure, shortened: as §1
[22] = system: Human immunodeficiency virus 1; experiment: Antiviral activity against HIV1 isolate 070 harboring reverse transcriptase 65R/S68G mutant gene by phenosense assay relative to wild type; format: functional; procedure, shortened: as §1
[23] = system: Human immunodeficiency virus 1; experiment: Antiviral activity against HIV1 isolate 157 harboring reverse transcriptase L74V/M184V mutant gene by phenosense assay relative to wild type; format: functional; procedure, shortened: as §1
[24] = system: Human immunodeficiency virus 1; experiment: Antiviral activity against HIV1 isolate 160 harboring reverse transcriptase S68G/V75(I/T)/F77L/Y115F/F116Y /Q151M mutant gene by phenosense assay relative to wild type; format: functional; procedure, shortened: as §1
[25] = system: Human immunodeficiency virus 1; experiment: Antiviral activity against HIV1 isolate 162 harboring reverse transcriptase A62V/V75I/F77L/Y115F/F116Y/Q151M/M184V mutant gene by phenosense assay relative to wild type; format: functional; procedure, shortened: as §1
[26] = system: Human immunodeficiency virus 1; experiment: Antiviral activity against HIV1 isolate 174 harboring reverse transcriptase M184V mutant gene obtained as site-directed mutant of NL4-3 by phenosense assay relative to wild type; format: functional; procedure, shortened: as §1
[27] = system: Human immunodeficiency virus 1; experiment: Antiviral activity against HIV1 isolate 180 harboring reverse transcriptase K65R mutant gene obtained as site-directed mutant of NL4-3 by phenosense assay relative to wild type; format: functional; procedure, shortened: as §1
[28] = system: Human immunodeficiency virus 1; experiment: Antiviral activity against HIV1 isolate 185 harboring reverse transcriptase T215Y mutant gene by phenosense assay relative to wild type; format: functional; procedure, shortened: as §1
[29] = system: Human immunodeficiency virus 1; experiment: Antiviral activity against HIV1 isolate 188 harboring reverse transcriptase T215Y/M184V mutant gene by phenosense assay relative to wild type; format: functional; procedure, shortened: as §1
[30] = system: Human immunodeficiency virus 1; experiment: Antiviral activity against HIV1 isolate 201 harboring reverse transcriptase M41L/L210W/T215Y mutant gene by phenosense assay relative to wild type; format: functional; procedure, shortened: as §2
[31] = system: Human immunodeficiency virus 1; experiment: Antiviral activity against HIV1 isolate 203 harboring reverse transcriptase M41L/L210W/T215Y/M184V mutant gene by phenosense assay relative to wild type; format: functional; procedure, shortened: as §2
[32] = system: Human immunodeficiency virus 1; experiment: Antiviral activity against HIV1 isolate 206 harboring reverse transcriptase D67N/K70R mutant gene by phenosense assay relative to wild type; format: functional; procedure, shortened: as §2
[33] = system: Human immunodeficiency virus 1; experiment: Antiviral activity against HIV1 isolate 211 harboring reverse transcriptase D67N/K70R/T215F/K219E/M184V mutant gene by phenosense assay relative to wild type; format: functional; procedure, shortened: as §2
[34] = system: Human immunodeficiency virus 1; experiment: Antiviral activity against HIV1 isolate 215 harboring reverse transcriptase D67N/K70E mutant gene by phenosense assay relative to wild type; format: functional; procedure, shortened: as §2
[35] = system: Human immunodeficiency virus 1; experiment: Antiviral activity against HIV1 isolate 217 harboring reverse transcriptase D67N/K70E/M184V mutant gene by phenosense assay relative to wild type; format: functional; procedure, shortened: as §2
[36] = system: Human immunodeficiency virus 1; experiment: Antiviral activity against HIV1 isolate 220 harboring reverse transcriptase K70E/M184V mutant gene by phenosense assay relative to wild type; format: functional; procedure, shortened: as §2

SMILES: O=c1[nH]cnc2c1ncn2[C@H]1CC[C@@H](CO)O1 [DIDANOSINE]
- pEC50 [1]: 5.06
- pEC50 [2]: 5.05
- pEC50 [3]: 4.92
- pEC50 [4]: 5.12
- pEC50 [5]: 4.66
- pEC50 [6]: 4.62
- pEC50 [7]: 5.04
- pEC50 [8]: 5.17
- pEC50 [9]: 5.20
- pEC50 [10]: 5.00
- pEC50 [11]: 5.12
- pEC50 [12]: 5.09
- pEC50 [13]: 5.07
- pEC50 [14]: 5.18
- pEC50 [15]: 5.11
- pEC50 [16]: 5.00
- fold change (FC) [17]: 1.6
- fold change (FC) [18]: 1.5
- fold change (FC) [19]: 2.1
- fold change (FC) [20]: 1.4
- fold change (FC) [21]: 4.4
- fold change (FC) [22]: 1.7
- fold change (FC) [23]: 2
- fold change (FC) [24]: 12
- fold change (FC) [25]: 11
- fold change (FC) [26]: 1.2
- fold change (FC) [27]: 2
- fold change (FC) [28]: 1.1
- fold change (FC) [29]: 1.4
- fold change (FC) [30]: 1.1
- fold change (FC) [31]: 1.5
- fold change (FC) [32]: 1.2
- fold change (FC) [33]: 1.6
- fold change (FC) [34]: 1.4
- fold change (FC) [35]: 1.3
- fold change (FC) [36]: 1.8

SMILES: Cc1cn([C@H]2C[C@H](N=[N+]=[N-])[C@@H](CO)O2)c(=O)[nH]c1=O [ZIDOVUDINE]
- pEC50 [1]: 5.02
- pEC50 [2]: 4.80
- pEC50 [3]: 5.66
- pEC50 [4]: 7.77
- pEC50 [5]: < 4.60
- pEC50 [6]: 5.06
- pEC50 [7]: 7.92
- pEC50 [8]: 8.05
- pEC50 [9]: 6.25
- pEC50 [10]: 6.74
- pEC50 [11]: 5.57
- pEC50 [12]: 7.06
- pEC50 [13]: 6.96
- pEC50 [14]: 6.11
- pEC50 [15]: 8.22
- pEC50 [16]: 8.40
- fold change (FC) [17]: 350
- fold change (FC) [18]: 400
- fold change (FC) [19]: 59
- fold change (FC) [20]: 0.63
- fold change (FC) [21]: 320
- fold change (FC) [22]: 0.44
- fold change (FC) [23]: 0.22
- fold change (FC) [24]: 93
- fold change (FC) [25]: 150
- fold change (FC) [26]: 0.34
- fold change (FC) [27]: 0.51
- fold change (FC) [28]: 38
- fold change (FC) [29]: 2.6
- fold change (FC) [30]: 98
- fold change (FC) [31]: 3.2
- fold change (FC) [32]: 28
- fold change (FC) [33]: 7
- fold change (FC) [34]: 0.21
- fold change (FC) [35]: 0.15
- fold change (FC) [36]: 0.13

SMILES: Cc1cn([C@H]2C=C[C@@H](CO)O2)c(=O)[nH]c1=O [STAVUDINE]
- pEC50 [1]: 5.66
- pEC50 [2]: 5.55
- pEC50 [3]: 5.62
- pEC50 [4]: 6.34
- pEC50 [5]: 5.19
- pEC50 [6]: 5.17
- pEC50 [7]: 6.11
- pEC50 [8]: 6.40
- pEC50 [9]: 6.08
- pEC50 [10]: 6.07
- pEC50 [11]: 5.92
- pEC50 [12]: 6.06
- pEC50 [13]: 5.96
- pEC50 [14]: 6.11
- pEC50 [15]: 6.25
- pEC50 [16]: 6.41
- fold change (FC) [17]: 3.7
- fold change (FC) [18]: 3.1
- fold change (FC) [19]: 2.3
- fold change (FC) [20]: 0.77
- fold change (FC) [21]: 11
- fold change (FC) [22]: 1.3
- fold change (FC) [23]: 0.71
- fold change (FC) [24]: 9.3
- fold change (FC) [25]: 7.1
- fold change (FC) [26]: 0.68
- fold change (FC) [27]: 1.4
- fold change (FC) [28]: 1.4
- fold change (FC) [29]: 1.1
- fold change (FC) [30]: 1.8
- fold change (FC) [31]: 1.5
- fold change (FC) [32]: 1.3
- fold change (FC) [33]: 1.3
- fold change (FC) [34]: 0.94
- fold change (FC) [35]: 0.7
- fold change (FC) [36]: 0.65
